Entries after “also recorded” stand apart in the source; their conditions may differ. Like-named read-outs stand apart in the source and are kept apart here. A value given as a limit tells only on which side of the number the result lay.

The conditions of data set [1]: in vivo; ref Obach et al., 2006; Shaffer et al., 2009; cited from earlier work.
A further data set concerns rats consuming ethanol. Particulars: 1 and 2 mg/kg; ref Steensland et al., 2007; cited from earlier work.
For data set [2], the target named is T1, human α3β4 nAChRs (Homo sapiens, UniProt P30926+P32297). Particulars: ref Rollema et al., 2007; cited from earlier work.
T1 sequence (P32297 32-505): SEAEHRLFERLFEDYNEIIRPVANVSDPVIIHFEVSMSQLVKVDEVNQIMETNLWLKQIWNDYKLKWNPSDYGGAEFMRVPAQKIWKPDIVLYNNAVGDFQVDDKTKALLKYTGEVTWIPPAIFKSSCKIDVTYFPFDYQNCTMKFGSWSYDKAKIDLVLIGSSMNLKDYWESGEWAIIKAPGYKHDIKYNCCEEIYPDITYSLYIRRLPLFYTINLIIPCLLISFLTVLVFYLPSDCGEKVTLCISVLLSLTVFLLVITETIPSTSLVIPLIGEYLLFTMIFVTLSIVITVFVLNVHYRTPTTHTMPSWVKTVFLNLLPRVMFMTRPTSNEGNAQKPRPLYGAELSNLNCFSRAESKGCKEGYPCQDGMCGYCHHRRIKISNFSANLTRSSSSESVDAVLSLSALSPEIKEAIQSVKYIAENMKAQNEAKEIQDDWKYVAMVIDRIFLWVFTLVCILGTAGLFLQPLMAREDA
T1 sequence (P30926 22-498): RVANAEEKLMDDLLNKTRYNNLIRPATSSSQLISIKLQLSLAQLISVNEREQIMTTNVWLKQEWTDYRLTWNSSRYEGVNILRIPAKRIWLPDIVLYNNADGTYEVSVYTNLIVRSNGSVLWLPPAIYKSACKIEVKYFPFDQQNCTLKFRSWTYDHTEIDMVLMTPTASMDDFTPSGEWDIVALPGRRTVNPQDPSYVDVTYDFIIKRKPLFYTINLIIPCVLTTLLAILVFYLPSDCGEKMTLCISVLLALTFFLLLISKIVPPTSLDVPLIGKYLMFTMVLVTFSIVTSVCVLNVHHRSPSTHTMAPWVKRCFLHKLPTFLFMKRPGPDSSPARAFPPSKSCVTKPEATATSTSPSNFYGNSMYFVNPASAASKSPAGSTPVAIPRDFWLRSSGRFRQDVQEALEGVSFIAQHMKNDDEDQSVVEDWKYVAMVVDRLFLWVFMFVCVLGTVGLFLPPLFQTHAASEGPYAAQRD
In a further data set the test system is α4β2 nAChRs. Particulars: ref Glick et al., 2000; cited from earlier work.
Data set [3] concerns Wistar rats consuming 20% ethanol. Put plainly: Intermittent access 20% ethanol two-bottle-choice drinking paradigm. It counts as in vivo. An outline of the steps: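 Individually housed rats on a reversed 12-h light cycle had intermittent access to 20% (v/v) ethanol versus water in a two-bottle choice. Once baseline drinking was stable, test compound or saline was given s.c. 30 min before bottles were presented. Injections were 7 days apart in a Latin square, each rat serving as its own control. Intake (g/kg) and preference were measured at 30 min, 6 h and 24 h. Analysis was repeated-measures ANOVA with Newman–Keuls.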

Data set [4] deals with Wistar rats self-administering 10% ethanol. The data set can be described thus: Operant self-administration of 10% ethanol. The following applies: 10 mg/kg s.c., 30 minutes before session. The class given is in vivo. An outline of the steps:
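Wistar rats were trained on FR3 (0.1 ml reward), 30 min daily sessions Mon–Fri, to press for 10% (v/v) ethanol. Test compound or saline was given s.c. either 30 min or 2 h before the session, depending on compound. Injections were 7 days apart in a Latin square, with the normal schedule between them. Active lever presses were analysed by repeated-measures ANOVA with Newman–Keuls (n = 8–13).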

A further data set concerns the target α6/4β4 nAChRs (Homo sapiens, UniProt P30926+P43681+Q15825). The data set can be described thus: Binding affinity for α6/4β4 nAChRs. Particulars: ratio of binding affinities.
The target of the next data set is human α4β2 nAChRs (Homo sapiens, UniProt P17787+P43681). It counts as cell-based. An outline of the steps: (§1)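 HEK293 lines stably transfected with human α3β4 or α4β2 nAChRs. Cells were loaded in growth medium with Calcium Green-1 (2 µM final) mixed 1:1 with 20% pluronic F-127, then read on FLIPR (ex 488, em 516 nm). Agonism was a single compound addition compared with 100 µM ACh. Inhibition used 2 min pretreatment then 30 µM ACh, with ΔF taken relative to vehicle-pretreated wells. Runs were in quadruplicate, with EC50/IC50 from concentration curves.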
Sequence of human α4β2 nAChRs (P43681 29-627 limits assumed): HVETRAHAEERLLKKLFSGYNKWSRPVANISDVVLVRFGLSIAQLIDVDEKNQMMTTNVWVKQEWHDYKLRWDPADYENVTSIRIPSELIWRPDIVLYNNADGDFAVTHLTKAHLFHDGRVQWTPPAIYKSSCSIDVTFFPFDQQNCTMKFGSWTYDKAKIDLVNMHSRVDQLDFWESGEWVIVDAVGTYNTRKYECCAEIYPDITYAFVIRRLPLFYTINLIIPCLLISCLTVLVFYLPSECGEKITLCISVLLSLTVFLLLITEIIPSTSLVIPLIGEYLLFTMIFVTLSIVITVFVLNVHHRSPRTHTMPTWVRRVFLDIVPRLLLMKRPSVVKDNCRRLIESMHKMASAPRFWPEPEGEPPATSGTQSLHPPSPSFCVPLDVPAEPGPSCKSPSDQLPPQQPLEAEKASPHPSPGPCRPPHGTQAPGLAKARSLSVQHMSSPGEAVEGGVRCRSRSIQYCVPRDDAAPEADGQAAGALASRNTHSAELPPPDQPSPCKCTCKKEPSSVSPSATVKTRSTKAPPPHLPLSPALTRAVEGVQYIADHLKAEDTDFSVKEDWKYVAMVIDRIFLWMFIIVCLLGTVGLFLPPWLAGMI
Sequence of human α4β2 nAChRs (P17787 26-502): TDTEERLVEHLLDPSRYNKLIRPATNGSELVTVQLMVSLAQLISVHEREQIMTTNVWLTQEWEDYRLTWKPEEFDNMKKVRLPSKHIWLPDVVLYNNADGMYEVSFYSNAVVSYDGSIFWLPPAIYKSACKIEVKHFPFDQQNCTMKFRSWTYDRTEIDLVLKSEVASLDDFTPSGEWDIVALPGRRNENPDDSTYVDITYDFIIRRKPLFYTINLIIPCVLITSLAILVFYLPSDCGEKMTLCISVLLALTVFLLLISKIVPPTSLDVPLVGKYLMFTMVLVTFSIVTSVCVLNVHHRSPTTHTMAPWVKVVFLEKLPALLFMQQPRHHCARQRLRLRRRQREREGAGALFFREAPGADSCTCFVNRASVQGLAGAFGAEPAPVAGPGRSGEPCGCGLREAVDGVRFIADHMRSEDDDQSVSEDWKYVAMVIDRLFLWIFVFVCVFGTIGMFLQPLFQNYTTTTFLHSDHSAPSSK

In data set [5] the target is T1, human α3β4 nAChRs. The class given is cell-based. Summed up: as §1
Data set [6] in a line: Rat pharmacokinetics, unbound brain concentrations. It counts as in vivo, Sprague-Dawley rats. An outline of the steps: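 Sprague-Dawley rats were dosed s.c. at 1, 5 or 10 mg/kg. Unbound brain concentration (Cb,u) was estimated over time using an LC-MS/MS assay combined with tissue binding, with values in nM and n = 2 per time point.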
Data set [7] has as its system rats self-administering 10% ethanol. Put plainly: Repeated. It counts as in vivo. Summed up: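 Rats trained on FR3 10% ethanol self-administration reached stable baseline and were randomised to drug or saline. Test compound (10 mg/kg s.c.) or saline was given 30 min before each session on 5 consecutive days, with lever presses recorded daily. Post-treatment baseline was taken 24 h after the last dose. The day after a cage change (day 3) was excluded. Analysis was two-way ANOVA with Newman–Keuls (n = 6–7).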

Another data set relates to humans. Particulars: cited from earlier work.
For data set [8] the following is noted: oral administration, ref Shaffer et al., 2009, cited from earlier work.
Setting [9] is: male, Sprague-Dawley, rat, brain (unbound), subcutaneous, 10 mg/kg.
[10] abbreviates: clinically tested as a smoking cessation aid, ref Pfizer, data on file.

Sequence of α6/4β4 nAChRs (Q15825 26-239): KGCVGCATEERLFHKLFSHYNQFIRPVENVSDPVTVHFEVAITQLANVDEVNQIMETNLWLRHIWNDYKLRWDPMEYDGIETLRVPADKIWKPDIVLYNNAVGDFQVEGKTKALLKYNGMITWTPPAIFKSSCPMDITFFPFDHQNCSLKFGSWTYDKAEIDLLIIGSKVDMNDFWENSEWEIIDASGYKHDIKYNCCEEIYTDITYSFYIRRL
Sequence of α6/4β4 nAChRs (P43681 241-627): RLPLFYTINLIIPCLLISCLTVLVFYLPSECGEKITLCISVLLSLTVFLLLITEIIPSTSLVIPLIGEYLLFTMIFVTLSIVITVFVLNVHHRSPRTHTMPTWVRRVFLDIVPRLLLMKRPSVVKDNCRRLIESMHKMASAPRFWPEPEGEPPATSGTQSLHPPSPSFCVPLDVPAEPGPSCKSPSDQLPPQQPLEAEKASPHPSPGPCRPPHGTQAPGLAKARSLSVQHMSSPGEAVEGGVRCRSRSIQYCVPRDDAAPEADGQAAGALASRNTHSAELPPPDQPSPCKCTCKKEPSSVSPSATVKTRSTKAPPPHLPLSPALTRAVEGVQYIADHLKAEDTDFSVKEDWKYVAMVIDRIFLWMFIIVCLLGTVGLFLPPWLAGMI
Sequence of α6/4β4 nAChRs (P30926 22-498): as the sequence (P30926 22-498) above

On to `c1cnc2cc3c(cc2n1)[C@@H]1CNC[C@H]3C1` [Varenicline], for which the active metabolites result in data set [1] is given as “not formed in vivo”. For the same molecule, in the data set on rats consuming ethanol, the ethanol intake result is given as “significantly reduce ethanol intake”. For the same molecule, the “Activation Efficacy (% vs ACh)” value at human α3β4 nAChRs [2] was 93.5 ± 1.4 (5) % vs ACh.
Turning to `COCC[C@H]1CC2CN3CCc4c([nH]c5ccccc45)[C@](C(=O)OC)(C2)[C@H]13` [18-MC, 18-methoxycoronaridine], the “effect at α4β2 nAChRs” value with α4β2 nAChRs is given as “no effect”.
Turning to `FC(F)(F)c1ccc2c(c1)[C@@H]1CNC[C@H]2C1` [CP-601932, (1S,5R)-2,3,4,5-tetrahydro-7-(trifluoromethyl)-1,5-methano-1H-3-benzazepine], the “ethanol consumption vs vehicle” value in [3] (5 mg/kg s.c., at 30 minutes) is “significantly decreased high voluntary ethanol consumption”; in data set [3] (10 mg/kg s.c., 6 h and 24 h time points) it was “decreased ethanol consumption”; in data set [3] (10 mg/kg s.c., at 30 minutes), “significantly decreased high voluntary ethanol consumption”. Besides, in data set [3] (highest dose (10 mg/kg s.c.), all time points), the “preference for ethanol over water vs vehicle” value was “decreased the preference for ethanol over water”. Besides, the “active lever presses for 10% ethanol vs vehicle” value is listed as “significantly decreased the number of presses on the active lever” in data set [4] and “decreased active lever presses” in [7] (10 mg/kg s.c. once per day for 5 consecutive days, 30 minutes before session). For the same molecule, the active metabolites result in [1] is given as “not formed in vivo”. For the same molecule, the “fold higher affinity for α3β4 than for α6/4β4 nAChRs” value at α6/4β4 nAChRs is recorded as “at least 10 fold”. Moreover, the EC50 on human α4β2 nAChRs is more than 30000 nM; at human α3β4 nAChRs [5] (Activation EC50, α3β4, vs 100 μM ACh), 2920 ± 320 nM. Also, the IC50 against human α4β2 nAChRs is 114 ± 29 nM; at human α3β4 nAChRs [5] (IC50 for inhibition of α3β4 nAChRs, range given in text for both compounds) it was 100 to 300 nM; on human α3β4 nAChRs [5] (Inhibition IC50, α3β4, 2 min pre-application, 30 μM ACh challenge), 257 ± 41 nM. Also, the “Activation of α4β2 nAChRs (Ca2+ fluorescence)” value on human α4β2 nAChRs (α4β2) was “no measurable change in Ca2+-fluoresence”. The “maximal unbound brain concentration Cb,u” value in data set [6] (10 mg/kg s.c., at 30 minutes) was 710 nM. For the same molecule, the concentration at 5 h in [6] (setting [9]) came to 530 nM. The molecule also showed a concentration at 24 h in data set [6] (setting [9]) of 85 nM. Further, the “rebound in active lever presses after end of chronic treatment” value in [7] (10 mg/kg s.c. for 5 days, compared to baseline) is listed as “no rebound increase in active lever presses”. Moreover, in the data set with humans (clinical trial as potential smoking cessation aid), the “side effects indicative of ganglion blocking effects” value is on record as “did not show side effects indicative of ganglion blocking effects”. Moreover, the abstinence rate entry with humans (setting [10]) is given as “moderate two-fold increase in abstinence rate that was not statistically significant”. For the same molecule, the “tolerability / safety in humans” value in the data set with humans (setting [10]) is recorded as “safe in humans; also recorded: generally well tolerated”. For the same molecule, the brain penetration entry in data set [8] (rats) was “extensive brain penetration”. Besides, the absorption entry in data set [8] is “well absorbed”. Also, the half-life result in data set [8] is reported as “long half-life”.

The record behind these values is paper PMC3055681 (Neuropsychopharmacology : official publication of the …, 2010).
